According to PubChem BioAssay AID449763 (Sanford-Burnham Center for Chemical Genomics, 2010):
The campaign covered roughly 330,000 compounds. About 1,100 (0.33%) were called active.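 How the source made its calls: active means at 10 µM dose, activation of 40% or more, normalized to positive control; inactive means the rest.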 Shown is part of a subset that was picked to be rich in actives.

Test: activators of apoptotic CHOP UPR arm, primary screen, cell-based, CHO-CHOP luciferase reporter, luminescence, uHTS (AID 449763);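 further: 100% = tunicamycin at 10 µg/mL and 0% = DMSO alone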
Settings: at 10 µM, active compounds read high, percent of tunicamycin response over DMSO baseline
Method in brief: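 Dosing – one dose, 10 µM in 0.5% DMSO · System – CHO-CHOP cells, stable luciferase reporter of PERK-eIF2a-CHOP signalling · Input – 500 cells/well · Control set – tunicamycin 10 µg/mL final as positive, DMSO-only wells as negative · Timing – 6 h compound treatment, 37 °C · Measure – % activation vs tunicamycin · Technique – luminescence read with Steady-Glo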
In the case of `O=C(N/N=C/c1ccc(O)c(O)c1)C1c2ccccc2Oc2ccccc21`, the activation is reported as 3.18% (inactive).
With `Oc1ccc(/C=N/Nc2ccc(C(F)(F)F)cn2)cc1O` the activation was 67.4% (active).
In the case of `COc1ccccc1C(=O)NCc1nnc(SC(C)C(=O)Nc2nccs2)n1C` (configuration not stated), the activation is reported as -1.66% (inactive).
For `O=C(N/N=C/c1cccnc1)c1ccc(NC(=O)c2ccc(F)cc2)cc1`, the activation was 1.11% (inactive).
For `O=C(NCc1ccco1)c1sc2cccc(F)c2c1Cl`, the activation was 2.12% (inactive).
In the case of `CCN(c1ccc(NC(=O)COC(=O)CCc2nc3ccccc3n2-c2ccccc2)cc1)C(C)C`, the activation is reported as -1.22% (inactive).
With `COc1ccc(C(=O)N2CCC(C(=O)Nc3ccc(C)cc3)CC2)cc1` the activation was -0.572% (inactive).
For `Cc1cc(NC(=O)CS(=O)(=O)c2cn(C)c3ccccc23)no1`, the activation was 1.58% (inactive).
In the case of `C/C(=N\NC(=O)c1cccc(N2CCCC2=O)c1)c1ccc(N)cc1`, the activation is reported as 1.34% (inactive).
For `Cc1ccc(C)c(S(=O)(=O)N2CCN(c3ncnc4sccc34)CC2)c1`, the activation was 5.68% (inactive).
With `COC(=O)c1c(NC(=O)CCN2CCOCC2)sc2c1CCCC2` the activation was 0.577% (inactive).
For `CSc1nc(-c2ccccc2)nc(C(Cl)Cl)n1`, the activation was 46.2% (active).
For `COc1ccc(CN2CN(C(C)C)CSC2=S)cc1`, the activation was 0.456% (inactive).
With `O=C(N/N=C/c1cc2c(cc1Br)OCO2)C1COc2ccccc2O1` (configuration not stated) the activation was 8.62% (inactive).
For `CCc1noc(C)c1C(=O)N1CCCSC1=Nc1ccccc1OC`, the activation was 2.57% (inactive).
In the case of `CCCCCC(=O)NC(=S)NNC(=O)c1ccc([N+](=O)[O-])cc1`, the activation is reported as -1.39% (inactive).
For `O=C1Nc2ccc(Br)cc2/C1=N/N=C/C1=C(N2CCOCC2)C(=C\c2ccccc2)/CC1`, the activation was 46.3% (active).
In the case of `CC(=O)Nc1ccc(NC(=O)C(C)OC(=O)c2ccccc2C(=O)c2ccc(Cl)c([N+](=O)[O-])c2)cc1` (configuration not stated), the activation is reported as 12.1% (inactive).
In the case of `Cc1ccc(CCCOC(=O)C[N+]2(C)CCCC2)cc1`, the activation is reported as 1.65% (inactive).
In the case of `O=[N+]([O-])c1ccc(C=Nc2ccc(Cl)cc2Cl)s1`, the activation is reported as 112% (active).
In the case of `Cc1ccc(Oc2cnn(-c3ccccc3)c(=O)c2Br)cc1`, the activation is reported as 2.08% (inactive).
In the case of `COc1ccc(C(=O)NCC(=O)N/N=C/c2ccc([N+](=O)[O-])o2)cc1OC`, the activation is reported as 113% (active).
In the case of `O=C1/C(=C/c2ccc(F)cc2)SC(=S)N1NS(=O)(=O)c1ccccc1`, the activation is reported as 0.174% (inactive).
With `O=C(Nc1ccc(OC(F)(F)F)cc1)c1ccc2c(c1)no[n+]2[O-]` the activation was 61% (active).
In the case of `O=C(NNS(=O)(=O)c1ccccc1)c1cnn(-c2ccc(Cl)cc2)c1C(F)(F)F`, the activation is reported as 2.88% (inactive).
With `C=CS(=O)c1sc(Cl)c(N2CCOCC2)c1[N+](=O)[O-]` (configuration not stated) the activation was 97.2% (active).
For `CCCC(c1nnnn1C(C)(C)C)N1CCN(Cc2ccccc2)CC1` (configuration not stated), the activation was -1.39% (inactive).
In the case of `c1ccc2c(NCC3CCCO3)nc(-c3ccncc3)nc2c1` (configuration not stated), the activation is reported as -0.369% (inactive).
For `CCn1c(/C=C/c2ccc([N+](=O)[O-])o2)nc2ccccc2c1=O`, the activation was 71.3% (active).
For `Cc1ccc(OCc2nnc(SC3CCc4ccccc4C3=O)n2C)cc1` (configuration not stated), the activation was 0.0439% (inactive).
In the case of `COc1cc(NC(=O)c2cncc(-c3ccc(C#N)cc3)c2)cc(C(=O)Nc2cccc(C(F)(F)F)c2)c1`, the activation is reported as 73.6% (active).
In the case of `O=S(=O)(c1ccccc1)N(Cc1cccc(F)c1)c1ccccc1`, the activation is reported as -1.78% (inactive).
With `CNc1nc(Nc2ccc(C)c(Cl)c2)nc(N)c1[N+](=O)[O-]` the activation was 5.39% (inactive).
With `Cc1cccc(NC(=O)C2CC(=O)OC23CCCC3)c1` (configuration not stated) the activation was 0.24% (inactive).
With `COc1ccccc1CNS(=O)(=O)c1cc2c3c(c1)CCC(=O)N3CCC2` the activation was 2.93% (inactive).
In the case of `O=C(O)C1C2C=CC(C2)C1C(=O)NCc1ccccc1` (configuration not stated), the activation is reported as -1.58% (inactive).
For `COC(=O)C(=Nc1ccccc1)/C(C(=O)C(=O)N(C)c1ccccc1)=C(\O)c1ccc(Cl)cc1`, the activation was 0.244% (inactive).
In the case of `O=C(/C=C/c1ccc([N+](=O)[O-])o1)NNC(=O)c1ccc(F)cc1`, the activation is reported as 129% (active).
In the case of `COC(=O)C1CCN(C(=O)COC(=O)c2cc(S(=O)(=O)N3CCOCC3)ccc2C)CC1`, the activation is reported as 0.025% (inactive).
In the case of `CS(=O)(=O)c1ccc(C(=O)OCC(=O)NNC(=O)COc2ccc(Cl)cc2)cc1`, the activation is reported as -0.907% (inactive).
In the case of `Cc1cccc(NC(=O)c2nc(S(=O)(=O)Cc3ccccc3)ncc2Cl)c1`, the activation is reported as -9.27% (inactive).
For `N#CCN(C(=O)COC(=O)C1CC2CCCC(C1)C2=O)c1ccccc1` (configuration not stated), the activation was -1.48% (inactive).
In the case of `Brc1ccc2c(c1)[C@H]1OCC[C@H]1[C@@H](c1cccs1)N2`, the activation is reported as -1.2% (inactive).
With `OCCNc1nc(Nc2ccc(Cl)c(Cl)c2)nc2ccccc12` the activation was 51.9% (active).
In the case of `COC(=O)c1ccc(C(=O)OC)c(NC(=S)N2CCN(c3cc(Cl)ccc3C)CC2)c1`, the activation is reported as 1.94% (inactive).
For `CCCCOc1ccc(C(=O)N/C(=C/C=C/c2ccccc2)C(=O)N2CCOCC2)cc1`, the activation was 5.27% (inactive).
For `CCc1nn(-c2cc(Oc3cccc4ccccc34)nc(-c3ccccc3)n2)c(N)c1C#N`, the activation was 56.7% (active).
With `CC(=O)c1ccc(Oc2cc(C)nc(-n3nc(C)cc3C)n2)cc1` the activation was -1.17% (inactive).
With `O=S(=O)(Nc1nccs1)c1ccc2c(c1)OCCO2` the activation was -1.47% (inactive).
For `Cc1cc(N/N=C\c2ccc(Br)cc2)nc(-n2nc(C)cc2C)n1`, the activation was 49.5% (active).
With `CC(=O)NNC1=Nc2ccccc2N(C)C(C)C1` (configuration not stated) the activation was 1.41% (inactive).
In the case of `Cc1ccc(S(=O)Cc2ccc(C(=O)N3CCN(C4CCCCC4)CC3)o2)cc1` (configuration not stated), the activation is reported as -0.502% (inactive).
With `CCCC1CC(C)(C(=O)Cn2[nH]c(=O)ccc2=O)OC1=O` (configuration not stated) the activation was 1.35% (inactive).
In the case of `CC(=O)Nc1ccc(Nc2ncnc3c2nnn3Cc2ccccc2Cl)cc1`, the activation is reported as -0.872% (inactive).
With `N#Cc1cccc(NC(=O)COC(=O)c2ccccc2C(=O)c2ccc(Cl)c([N+](=O)[O-])c2)c1` the activation was 105% (active).
With `O=C(O)c1ccc(N/N=C/c2ccc3ncccc3c2)cc1` the activation was -10.5% (inactive).
In the case of `O=C(N/N=C/c1ccc(Cl)cc1)c1nc2ccc([N+](=O)[O-])cc2c(=O)[nH]1`, the activation is reported as 0.124% (inactive).
With `CCOC(=O)CN(C(=O)CN1CCOCC1)c1ccc(Br)cc1` the activation was -1.27% (inactive).
In the case of `O=C(/C=C/Sc1ncn[nH]1)c1ccc(Cl)cc1`, the activation is reported as -3.23% (inactive).
With `CC(C)CCNC(=O)Cn1c(=O)oc2cc(S(=O)(=O)N3CC(C)CC(C)C3)ccc21` (configuration not stated) the activation was 0.0919% (inactive).
With `Cc1ccc(S(=O)(=O)c2nnn3c2nc(N2CCN(c4ccccn4)CC2)c2ccccc23)cc1` the activation was 1.19% (inactive).
In the case of `O=C(N/N=C\c1cc2c(cc1Cl)OCO2)c1ccc(Br)s1`, the activation is reported as 51.5% (active).
For `O=C(NCCc1ccc(Cl)cc1)c1cccc(N2CCCC2=O)c1`, the activation was 54.4% (active).
With `COCCSc1nnc(NC(=O)CCS(=O)(=O)Cc2ccccc2)s1` the activation was -0.572% (inactive).
For `COc1ccc(/C=N/Nc2cc(N3CCOCC3)nc(C)n2)c(OC)c1`, the activation was 8.25% (inactive).
In the case of `CSc1ncc(Sc2ccccc2)c(C(=O)O)n1`, the activation is reported as -0.159% (inactive).
In the case of `COc1cc(C(=O)N/C(=C\c2cn(C)c3ccccc23)C(=O)N2CCOCC2)cc(OC)c1OC`, the activation is reported as -0.204% (inactive).
With `CSc1ccc(/C=C/C(=O)NC23CC4CC(CC(C4)C2)C3)cc1` the activation was 6.51% (inactive).
With `CCOc1ccc(Br)cc1CSC(=N)N` the activation was 0.704% (inactive).
In the case of `COc1ccc(C(=O)NCC2CCCN2S(=O)(=O)c2cccs2)cc1OC` (configuration not stated), the activation is reported as 11.9% (inactive).
For `Nc1nc(CC(=O)CSc2ccc(Cl)cc2)nc(Nc2ccc(F)cc2)n1`, the activation was 42.4% (active).
With `CC(C)CNS(=O)(=O)c1ccc(CCC(=O)NCc2ccc(Cl)cc2)cc1` the activation was 0.956% (inactive).
In the case of `Cc1ccc(Nc2nc(N)nc(CSc3nnc(C)s3)n2)cc1`, the activation is reported as 4.12% (inactive).
For `CCOC(=O)CCNC(=O)N1CCCC(C(=O)c2ccccc2SC)C1` (configuration not stated), the activation was 1.02% (inactive).
For `CCOc1cc(NS(=O)(=O)c2ccc(OC)cc2)c(OCC)cc1NC(C)=O`, the activation was 1.17% (inactive).
With `CC(C)(C)n1nc(Cc2cccc3ccccc23)c(C#N)c1N` the activation was 0.111% (inactive).
With `CC(=O)c1ccc(NC(=O)c2ccc(-n3cncn3)c([N+](=O)[O-])c2)cc1` the activation was 2.02% (inactive).
For `CN(C)Cc1c(C#N)c2ccccc2n1C`, the activation was -0.172% (inactive).
With `O=S(=O)(NCC1CCCO1)c1cnc(Cl)c(Cl)c1` (configuration not stated) the activation was 4.71% (inactive).
With `CC(=O)Nc1ccc(S(=O)(=O)N2CCC(NC(=O)c3ccccc3)CC2)cc1` the activation was 1.32% (inactive).
For `COc1ccc(C2=NN(C(=O)c3ccccc3C(=O)O)C(c3ccccc3O)C2)cc1` (configuration not stated), the activation was 4.22% (inactive).
In the case of `Cc1ccc(NC(=O)c2cccs2)cc1S(=O)(=O)N(C)C`, the activation is reported as 1.35% (inactive).
For `COc1ccc(NC2CC(=O)N(C)C2=O)cc1` (configuration not stated), the activation was -2.21% (inactive).
With `O=C1C=CC(=O)N1c1ccc(N2CCCCC2)cc1` the activation was 44.6% (active).
With `O=C(CN1C(=O)c2cccnc2Oc2ccc(Cl)cc21)Nc1ccc(F)cc1` the activation was 1.1% (inactive).
With `CCOc1ccc(N2C(=O)CC(N(CCc3ccc(OC)c(OC)c3)C(=S)Nc3ccccc3)C2=O)cc1` (configuration not stated) the activation was 1.65% (inactive).
With `COc1cc(NS(=O)(=O)c2ccc3ccccc3c2)c2ncccc2c1` the activation was 409% (active).
With `CCN(C(=O)CSc1nc(N)cc(=O)[nH]1)C1CCS(=O)(=O)C1` (configuration not stated) the activation was 1.25% (inactive).
In the case of `COc1ccc2c(c1OC)C(=O)OC2Nc1nc(-c2ccccc2)cs1` (configuration not stated), the activation is reported as 41.7% (active).
With `CCOC(=O)c1cnc(Nc2nc3ccccc3o2)nc1CSC(=S)N1CCCCC1` the activation was 152% (active).
For `Cc1cccc(CS(=O)(=O)c2ncc(Cl)c(C(=O)Nc3ccc(F)cc3)n2)c1`, the activation was 278% (active).
With `O=C(NCCCO)/C(=C\C=C\c1ccccc1)NC(=O)c1ccccc1Cl` the activation was 0.299% (inactive).
In the case of `COc1ccccc1N=C(C)C1=C(O)COC1=O`, the activation is reported as -0.0733% (inactive).
For `CC(=O)Nc1ccc(NC(=O)COC(=O)c2ccccc2C(=O)c2ccccc2)cc1`, the activation was 1.65% (inactive).
For `Cc1ccc(C2NC(=S)NC3=C2N2CCC3CC2)cc1` (configuration not stated), the activation was -2.03% (inactive).
In the case of `Cc1[nH]n(-c2ccccc2)c(=O)c1CCOC(=O)c1ccc(C(F)(F)F)cc1`, the activation is reported as -0.83% (inactive).
For `CCOc1ccc(C(C)C)cc1S(=O)(=O)n1nc(C)cc1C`, the activation was -3.09% (inactive).
